Reference: ChEMBL document CHEMBL3872228, “A new scaffold of topoisomerase I inhibitors: Design, synthesis and biological evaluation” (2016)
Values belong to the compound of their own block, whether it stands above or below them. Active and inactive are the calls of the source. The rule behind the calls is not given here.

Key:
[1] = Growth inhibition of human HeLa cells after 72 hrs by trypan blue assay; format: functional
Procedure, shortened: (§1)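 Medium: HeLa in F-12 [HAM]; H460 and MSTO-211H in RPMI 1640 plus Hepes, pyruvate and glucose. All media contained 10% heat-inactivated FCS and antibiotics; 37°C, 5% CO2. 3–4 × 10^4 cells/well grew 24 h, then test agents were added at various concentrations for 72 h. Viability by trypan blue; GI50 = concentration giving 50% reduction in cell number vs control.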

[2] = Growth inhibition of human MSTO-211H cells after 72 hrs by trypan blue assay; format: functional; procedure, shortened: as §1
[3] = Growth inhibition of human H460 cells after 72 hrs by trypan blue assay; format: functional; conditions: NCI-H460, 72 h; procedure, shortened: as §1
[4] = target: T1, DNA topoisomerase 1 (Homo sapiens) (UniProt P11387); experiment: Poison activity at human recombinant topoisomerase 1 assessed as enzyme-supercoiled pBR322 DNA cleavable complex at 25 to 100 uM after 60 mins by agarose gel electrophoresis
T1 sequence (whole entry): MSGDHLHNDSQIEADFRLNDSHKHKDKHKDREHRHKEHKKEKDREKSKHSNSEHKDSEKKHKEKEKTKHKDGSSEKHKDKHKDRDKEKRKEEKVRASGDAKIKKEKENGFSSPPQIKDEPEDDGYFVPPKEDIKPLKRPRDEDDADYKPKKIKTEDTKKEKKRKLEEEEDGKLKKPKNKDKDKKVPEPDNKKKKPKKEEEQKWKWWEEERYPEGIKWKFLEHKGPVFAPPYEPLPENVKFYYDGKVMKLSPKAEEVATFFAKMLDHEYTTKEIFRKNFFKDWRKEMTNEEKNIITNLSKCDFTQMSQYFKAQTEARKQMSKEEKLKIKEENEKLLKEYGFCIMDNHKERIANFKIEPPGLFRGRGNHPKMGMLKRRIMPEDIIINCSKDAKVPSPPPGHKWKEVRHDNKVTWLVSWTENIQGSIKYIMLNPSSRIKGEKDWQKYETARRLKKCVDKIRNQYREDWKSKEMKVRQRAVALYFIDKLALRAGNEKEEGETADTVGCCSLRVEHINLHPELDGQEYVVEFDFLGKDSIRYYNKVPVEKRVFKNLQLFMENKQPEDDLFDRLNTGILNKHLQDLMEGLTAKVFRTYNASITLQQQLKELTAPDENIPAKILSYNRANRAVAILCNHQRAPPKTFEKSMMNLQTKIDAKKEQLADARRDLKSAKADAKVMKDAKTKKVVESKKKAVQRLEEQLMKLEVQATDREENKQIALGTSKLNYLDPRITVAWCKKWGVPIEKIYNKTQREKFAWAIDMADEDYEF

[5] = Binding affinity to DNA (unknown origin) assessed as induction of negative LD signal at 260 nm at 1.2 x 10^-5 M by linear flow dichroism method; conditions: in the assay text read “380 to 520 nm” for “260 nm”
Procedure, shortened: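 Linear flow dichroism: aqueous DNA solutions at 1.9 × 10^-3 M in ETN buffer (10 mM TRIS, 1 mM EDTA, pH 7.0, 0.01 M NaCl); spectra recorded at 25°C at [drug]/[DNA] ratios of 0 and 0.08.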

[6] = target: T1, DNA topoisomerase 1 (Homo sapiens); experiment: Inhibition of human recombinant topoisomerase 1 catalytic activity assessed as decrease in relaxation of supercoiled pBR322 DNA at 100 uM after 60 mins by agarose gel electrophoresis
Procedure, shortened: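 Supercoiled pBR322 plasmid (0.25 µg) with 2U human recombinant topoisomerase I plus test compound, 60 min at 37 °C. Stopped with SDS stop buffer and proteinase K (50 µg/mL), a further 30 min at 37 °C. Run on 1% agarose; post-stained with ethidium bromide 1 µg/mL in TAE and imaged under UV.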

[7] = target: T1, DNA topoisomerase 1 (Homo sapiens); experiment: Poison activity at human recombinant topoisomerase 1 assessed as enzyme-supercoiled pBR322 DNA cleavable complex at 500 uM after 60 mins by agarose gel electrophoresis

SMILES: C=CC[C@@]12CCN[C@@H]1n1c3nc4ccc(O)cc4cc3c(=O)c3cccc2c31
GI50 [1]: 19 µM | GI50 [2]: 18.7 µM | GI50 [3]: > 50 µM

SMILES: C=CC[C@@]12CCN(C(=O)OC(C)(C)C)[C@@H]1n1c3nc4ccc(O)c(CN(C)C)c4cc3c(=O)c3cccc2c31
GI50 [1]: 35.2 µM | GI50 [2]: 22.8 µM | GI50 [3]: 17.8 µM

SMILES: C=CC[C@@]12CCN[C@@H]1n1c3nc4ccccc4cc3c(=O)c3cc(OC)cc2c31
GI50 [1]: 30.7 µM | GI50 [2]: 14.4 µM | GI50 [3]: 32.2 µM

SMILES: CC[C@@]1(O)C(=O)OCc2c1cc1n(c2=O)Cc2cc3ccccc3nc2-1 [CAMPTOTHECIN]
GI50 [1]: 0.0054 µM | GI50 [2]: 0.0021 µM | GI50 [3]: 0.002 µM

SMILES: C=CC[C@@]12CCN(C)[C@@H]1n1c3nc4ccc(OC)cc4cc3c(=O)c3cc(OC)cc2c31
GI50 [1]: 18.3 µM | GI50 [2]: 34.2 µM | GI50 [3]: 50 µM

SMILES: CN(C)Cc1c(O)ccc2nc3c(cc12)c(=O)c1cccc2c1n3[C@H]1N(C(=O)OC(C)(C)C)CC[C@@]21CCO
GI50 [1]: 13 µM | GI50 [2]: 20 µM | GI50 [3]: 16.4 µM

Activity [5]: Active | inhibition [6]: Active
SMILES: COc1ccc2nc3c(cc2c1)c(=O)c1cccc2c1n3[C@H]1NCC[C@@]21CCO
GI50 [1]: 1.4 µM | Activity [4]: Active | GI50 [2]: 1.9 µM | GI50 [3]: 0.85 µM

SMILES: C=CC[C@@]12CCN(C(=O)OC(C)(C)C)[C@@H]1n1c3nc4ccc(O)cc4cc3c(=O)c3cccc2c31
GI50 [1]: 30.5 µM | GI50 [2]: 24.1 µM | GI50 [3]: 32.7 µM

SMILES: C=CC[C@@]12CCN[C@@H]1n1c3nc4ccc(O)c(CN(C)C)c4cc3c(=O)c3cccc2c31
GI50 [1]: 29.3 µM | GI50 [2]: 29.1 µM | GI50 [3]: 26.2 µM

SMILES: C=CC[C@@]12CCN[C@@H]1n1c3nc4ccc(O)cc4cc3c(=O)c3cc(O)cc2c31
GI50 [1]: 15.3 µM | GI50 [2]: 7 µM | GI50 [3]: 4.8 µM

SMILES: C=CC[C@@]12CCN[C@@H]1n1c3nc4ccccc4cc3c(=O)c3cccc2c31
GI50 [1]: 16.5 µM | GI50 [2]: 13 µM | GI50 [3]: 14.4 µM

SMILES: CC(C)(C)OC(=O)N1CC[C@@]2(CCO)c3cccc4c(=O)c5cc6cc(O)ccc6nc5n(c34)[C@@H]12
GI50 [1]: 13 µM | GI50 [2]: 13.7 µM | GI50 [3]: 26.8 µM

SMILES: C=CC[C@@]12CCN[C@@H]1n1c3nc4ccc(OC)cc4cc3c(=O)c3cc(OC)cc2c31
GI50 [1]: 16.6 µM | GI50 [2]: 13.5 µM | GI50 [3]: 18.6 µM

Activity [5]: Active | inhibition [6]: Active
SMILES: C=CC[C@@]12CCN[C@@H]1n1c3nc4ccc(OC)cc4cc3c(=O)c3cccc2c31
Activity [7]: Active | GI50 [1]: 14.8 µM | GI50 [2]: 7.8 µM | GI50 [3]: 8.9 µM
